In ChEMBL document CHEMBL3774319, “Novel indole sulfides as potent HIV-1 NNRTIs” (Bioorg Med Chem Lett, 2016):

Tests used:
[1] = tested on: Human immunodeficiency virus 1; experiment: Antiretroviral activity against HIV-1 infected in HEK293T cells assessed as inhibition of viral replication by single-cycle assay; type: functional, organism-based; settings: Human immunodeficiency virus 1, HEK-293T
How it was run: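 In vitro single-cycle, non-replicative phenotypic anti-HIV-1 assay; IC50 values derived from it.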

[2] = Cytotoxicity against HEK293T cells by MTT assay; type: cell-based, HEK-293T; settings: human
How it was run: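 HEK293T cells read out with a tetrazolium-based colorimetric assay to give toxicity values.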

[3] = Stability in ethanol solution containing sulfuric acid assessed as compound degradation at 0.10 mmol measured within 2 hrs by HPLC method; type: physicochemical

Structure (SMILES)	IC50 [1] [µM]	Stability [3]	CC50 [2] [µM]
CCOC(=O)c1[nH]c2ccc(Cl)cc2c1C(SC)c1ccccc1 (racemic)	0.039	–	26.1
CCOC(=O)c1[nH]c2ccc(Cl)cc2c1C(SC)c1cccc(C)c1 (racemic)	0.038	Stable	29.6
CSC(c1ccccc1)c1c[nH]c2ccc(Cl)cc12 (racemic)	9.95	–	52.7
CCOC(=O)c1[nH]c2ccc(Cl)cc2c1C(SC)c1cc(C)cc(C)c1 (racemic)	0.06	–	32
CCOC(=O)c1[nH]c2ccc(Cl)cc2c1N(CC)c1ccccc1	1.2	–	22.8

The next lines start with results.

IC50 [1] [µM]	Stability [3]	Structure (SMILES)	CC50 [2] [µM]
0.042	–	CCOC(=O)c1[nH]c2ccc(Cl)cc2c1C(SC)c1cccc(Cl)c1 (racemic)	28.6
0.033	–	CCOC(=O)c1[nH]c2ccc(Cl)cc2c1C(OC)c1cccc(Cl)c1 (racemic)	26.8
0.02	Unstable	CCOC(=O)c1[nH]c2ccc(Cl)cc2c1C(OC)c1cccc(C)c1 (racemic)	27.4
0.02	–	CCOC(=O)c1[nH]c2ccc(Cl)cc2c1C(OC)c1cccc(Br)c1 (racemic)	26.4
